According to the RNAGym collection of RNA variant scans (doi:10.1126/science.aae0568):
This sample holds only a part of the variants without activity.

B1: tRNA (parent)
chain: GUUCCGUUGGCGUAAUGGUAACGCGUCUCCCUCCUAAGGAGAAGACUGCGGGUUCGAGUCCCGUACGGAACG

Variants of: B1
Assay: yeast fitness relative to wild type (ratio to wild type); higher = fitter; tRNA-Arg(CCU), competitive growth, 37 C, YPD
Summary of the method: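 Gene amplicons from the start population and from each of six end populations were read by 100-nucleotide paired-end sequencing. Those end populations came from pooled Saccharomyces cerevisiae strains carrying tRNA-Arg(CCU) gene variants at the native locus, competed in YPD at 37°C for 24 hours. Fitness relative to wild type was worked out from changes in genotype frequencies. Genotypes needed ≥ 100 starting reads, and estimates < 0.5 were set to 0.5.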

Going from U2G G39A G68U to U2G G41C, the yeast fitness rises from no more than 0.5 to 0.818.

Going from U2G G41C A65C to U2G G44A, the yeast fitness rises from 0.534 to 0.849.

U2G G44A G51C and U2G G44A G51C A65U cannot be ordered by yeast fitness: no more than 0.5 for the first, no more than 0.5 for the second.

First: U2G G44C C60U A69G
Second: U2G G48A
The yeast fitness of the first is lower: no more than 0.5 for the first, 0.94 for the second.

Going from U2G G48A C60G to U2G G48A G58C, the yeast fitness rises from 0.541 to 0.895.

Going from U2G G48A G58C C61A to U2G G48C, the yeast fitness rises from no more than 0.5 to 0.849.

Going from U2G G48C G52C C62G to U2G G50A, the yeast fitness rises from 0.541 to 0.888.

Going from U2G G50C to U2G G51A, the yeast fitness rises from 0.6 to 0.805.

Compared with U2G G51A C60U, U2G G58A is higher in yeast fitness: no more than 0.5 for the first, 1.16 for the second.

Compared with U2G G58A C60A C66G, U2G G58C is higher in yeast fitness: 0.562 for the first, 0.755 for the second.

First: U2G G63C
Second: U2G G67A
The yeast fitness of the first is lower: 0.694 for the first, 0.901 for the second.

Compared with U2G G67C, U2G G67U is higher in yeast fitness: 0.759 for the first, 0.821 for the second.

Compared with U2G G68U, U2G U3A C5U U7C U8A A20C U35C A37U A57C is lower in yeast fitness: 0.835 for the first, 0.565 for the second.

U2G U3G C11U G52C C55G A70G and U2G U3G C29G C30G C46G cannot be ordered by yeast fitness: no more than 0.5 for the first, no more than 0.5 for the second.

Going from U2G U7C to U2G U7C A37C U59C, the yeast fitness falls from 0.772 to no more than 0.5.

U2G U7C U28A and U2G U7G A43C A45U C60A cannot be ordered by yeast fitness: no more than 0.5 for the first, no more than 0.5 for the second.

U2G U7G C60U C61A G67C and U2G U7G U16C C34U cannot be ordered by yeast fitness: no more than 0.5 for the first, no more than 0.5 for the second.

Going from U2G U8A G23A U26G A43G U54C C55A to U2G U8C, the yeast fitness rises from no more than 0.5 to 0.891.

U2G U8C U26C G56A and U2G U13A C22U U54A C61G A69C cannot be ordered by yeast fitness: no more than 0.5 for the first, no more than 0.5 for the second.

First: U2G U13A G58A
Second: U2G U13A U16A C29G
The yeast fitness of the first is higher: 0.585 for the first, no more than 0.5 for the second.

U2G U13A U28A G39A G48A C61G C66G and U2G U13C A21G G39C C55U cannot be ordered by yeast fitness: no more than 0.5 for the first, no more than 0.5 for the second.

U2G U13C A21G U35A and U2G U13C A21G U35A C55U A65G cannot be ordered by yeast fitness: no more than 0.5 for the first, no more than 0.5 for the second.

Compared with U2G U13G A57G, U2G U13G U16C is lower in yeast fitness: 0.538 for the first, no more than 0.5 for the second.

U2G U16C C27U U35C and U2G U16G A21U C33A C66G cannot be ordered by yeast fitness: no more than 0.5 for the first, no more than 0.5 for the second.

Going from U2G U19A A69U to U2G U19A C46U, the yeast fitness falls from 0.551 to no more than 0.5.

First: U2G U19A C66U
Second: U2G U19A U53C G67A
The yeast fitness of the first is higher: 0.606 for the first, 0.563 for the second.

Compared with U2G U19C G48C G52C C62G, U2G U26A is higher in yeast fitness: no more than 0.5 for the first, 0.828 for the second.

U2G U26A A43G G44C U53C and U2G U26A G52A cannot be ordered by yeast fitness: no more than 0.5 for the first, no more than 0.5 for the second.

U2G U26A U54A and U2G U26C C49U C55A cannot be ordered by yeast fitness: no more than 0.5 for the first, no more than 0.5 for the second.

Going from U2G U26G to U2G U28A C33U C46G, the yeast fitness falls from 0.693 to no more than 0.5.

U2G U28A U32C C49G G52A and U2G U28G A45C G63C cannot be ordered by yeast fitness: no more than 0.5 for the first, no more than 0.5 for the second.

U2G U28G G68C and U2G U28G U59A cannot be ordered by yeast fitness: no more than 0.5 for the first, no more than 0.5 for the second.

Compared with U2G U32C, U2G U32G is lower in yeast fitness: 0.867 for the first, 0.68 for the second.

U2G U32G A42U and U2G U35A A40U A57U cannot be ordered by yeast fitness: no more than 0.5 for the first, no more than 0.5 for the second.

Going from U2G U35C to U2G U47C, the yeast fitness rises from 0.72 to 0.992.

Going from U2G U53A to U2G U54C C62G A70U, the yeast fitness falls from 0.532 to no more than 0.5.

Going from U2G U59A to U2G U59C, the yeast fitness falls from 0.851 to 0.848.

Going from U2G U64C to U3A A14C A20C U28A C29G U32C G39A A57C, the yeast fitness falls from 0.841 to no more than 0.5.

Going from U3A A14C A37C to U3A A14C C34A G52A A70G, the yeast fitness rises from no more than 0.5 to 0.673.

U3A A14C C46G and U3A A14C C46U cannot be ordered by yeast fitness: no more than 0.5 for the first, no more than 0.5 for the second.

Compared with U3A A14G A15G A20U A37G G41A, U3A A14G A15U A36U G39C A40U C49U C55A is higher in yeast fitness: 0.525 for the first, 0.612 for the second.

First: U3A A14G C24G A42C
Second: U3A A14G C24G C29A G50C A57C
The yeast fitness of the first is higher: 0.54 for the first, no more than 0.5 for the second.

Going from U3A A14G G23C A65C to U3A A14G G23C A70C, the yeast fitness rises from no more than 0.5 to 0.573.

Going from U3A A14G G23C U32A G52C to U3A A14G G58C, the yeast fitness rises from no more than 0.5 to 0.753.

Compared with U3A A14U, U3A A14U A37G A57C is lower in yeast fitness: 0.731 for the first, no more than 0.5 for the second.

U3A A14U A57U and U3A A14U C46U U53A cannot be ordered by yeast fitness: no more than 0.5 for the first, no more than 0.5 for the second.

Compared with U3A A14U C62U, U3A A15C C22G U32C G41A is lower in yeast fitness: 0.79 for the first, no more than 0.5 for the second.

Compared with U3A A15C C66U, U3A A15C U16C C66U is lower in yeast fitness: 0.659 for the first, no more than 0.5 for the second.

U3A A15C U47C and U3A A15G U19A G41A cannot be ordered by yeast fitness: no more than 0.5 for the first, no more than 0.5 for the second.

First: U3A A15G U19A G41A G50A
Second: U3A A15G U35C G52A
The yeast fitness of the first is lower: no more than 0.5 for the first, 0.525 for the second.

Compared with U3A A15G U35C G52A G58C C66U, U3A A15G U47G is higher in yeast fitness: no more than 0.5 for the first, 0.794 for the second.

Compared with U3A A15U, U3A A15U C34U G48A C60U is lower in yeast fitness: 0.695 for the first, no more than 0.5 for the second.

First: U3A A15U G23C C27U G52A
Second: U3A A15U U28G C55A A70U
The yeast fitness of the first is lower: 0.64 for the first, 0.779 for the second.

Compared with U3A A20C A21G C61A, U3A A20C U32A is lower in yeast fitness: 0.514 for the first, no more than 0.5 for the second.

U3A A20C U32A A65U and U3A A20C U32A A70G cannot be ordered by yeast fitness: no more than 0.5 for the first, no more than 0.5 for the second.

Going from U3A A20C U32A C62U G63A to U3A A20G, the yeast fitness rises from 0.572 to 1.

U3A A20G A36C G51C and U3A A20G A43U C55G C61U cannot be ordered by yeast fitness: no more than 0.5 for the first, no more than 0.5 for the second.

U3A A20G C22U G44C and U3A A20G C24U C55G C61U cannot be ordered by yeast fitness: no more than 0.5 for the first, no more than 0.5 for the second.

Going from U3A A20G G44A C49A U59A to U3A A20G G56A, the yeast fitness rises from no more than 0.5 to 0.707.

First: U3A A20U
Second: U3A A20U A37G
The yeast fitness of the first is higher: 0.834 for the first, 0.608 for the second.

Compared with U3A A20U C29G C49G G63C, U3A A20U C49U is higher in yeast fitness: no more than 0.5 for the first, 0.531 for the second.

First: U3A A21C
Second: U3A A21C A36U
The yeast fitness of the first is higher: 0.768 for the first, no more than 0.5 for the second.

Compared with U3A A21C A36U G58A, U3A A21C C24G is higher in yeast fitness: no more than 0.5 for the first, 0.507 for the second.

U3A A21C C24G C49U A65C and U3A A21C C24G C61U cannot be ordered by yeast fitness: no more than 0.5 for the first, no more than 0.5 for the second.

Going from U3A A21C C24G C62G A70G to U3A A21C C24G C62U, the yeast fitness rises from no more than 0.5 to 0.526.

U3A A21C C24G G63A and U3A A21C C49G cannot be ordered by yeast fitness: no more than 0.5 for the first, no more than 0.5 for the second.

First: U3A A21C G25U A43C
Second: U3A A21G
The yeast fitness of the first is lower: no more than 0.5 for the first, 0.926 for the second.

First: U3A A21G A45G A69C
Second: U3A A21G C31A G48C
The yeast fitness of the first is higher: 0.726 for the first, no more than 0.5 for the second.

Compared with U3A A21G C33G C34G, U3A A21G C46A is higher in yeast fitness: no more than 0.5 for the first, 0.695 for the second.

Compared with U3A A21G C66U A70C, U3A A21G G23C A36U C60A is lower in yeast fitness: 0.794 for the first, no more than 0.5 for the second.

Going from U3A A21G U28A A42C A57G C66A to U3A A21U, the yeast fitness falls from 0.733 to 0.71.

U3A A21U A65U and U3A A21U C49A cannot be ordered by yeast fitness: no more than 0.5 for the first, no more than 0.5 for the second.

U3A A21U G23C A43C and U3A A21U U28A A42C A57G C66A cannot be ordered by yeast fitness: no more than 0.5 for the first, no more than 0.5 for the second.

Compared with U3A A36G, U3A A36G A70C is higher in yeast fitness: 0.868 for the first, 0.991 for the second.

Compared with U3A A36G C66U, U3A A36G G56A A65C A69C is lower in yeast fitness: 0.666 for the first, no more than 0.5 for the second.

Compared with U3A A36U U53G, U3A A37C is higher in yeast fitness: 0.619 for the first, 0.796 for the second.

First: U3A A37C A43C
Second: U3A A37C A45C
The yeast fitness of the first is lower: no more than 0.5 for the first, 0.6 for the second.

First: U3A A37G
Second: U3A A37G A42G G50A C55U U64C
The yeast fitness of the first is higher: 0.887 for the first, no more than 0.5 for the second.

Compared with U3A A37G G41A, U3A A37U is higher in yeast fitness: no more than 0.5 for the first, 0.754 for the second.

U3A A37U A42G and U3A A37U C66A cannot be ordered by yeast fitness: no more than 0.5 for the first, no more than 0.5 for the second.

Compared with U3A A37U G38C, U3A A40C is higher in yeast fitness: no more than 0.5 for the first, 0.635 for the second.

First: U3A A40C U47A G68C
Second: U3A A40G
The yeast fitness of the first is lower: no more than 0.5 for the first, 0.888 for the second.

First: U3A A40G A57C A69C
Second: U3A A40G C49U
The yeast fitness of the first is lower: no more than 0.5 for the first, 0.54 for the second.

U3A A40G C55G gave a yeast fitness of 0.813.
